Data published in ChEMBL document CHEMBL5303300, “EUbOPEN Chemogenomics Library - Multiplex” (2023).
Values joined by “and” are separate entries in the source; they are usually repeats but may differ in a detail not shown here. Identical values can stand only once.

Key:
Assay type in all cases: toxicity, cell-based
[1] = test system: Fibroblast; assay: Multiplex assay against human fibroblast; conditions: number of replicates 2
In short: (§1)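 Live cells carried four stains from seeding: Hoechst33342, BioTracker Green Microtubule Cytoskeleton Dye, MitoTracker Red and Annexin V Alexa Fluor 680. They were imaged on a CQ1 microscope at 37°C and 5% CO2 after compound addition. Using CellPathfinder machine-learning gating, cells were split into Hoechst high-intensity objects or normal cells, normal cells into healthy, pyknosed or fragmented nuclei, and pyknosed cells into mitotic or apoptotic; tubulin, mitochondrial-mass and membrane-permeability phenotypes are per cents of healthy-nucleus cells.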

[2] = test system: HEK-293T; assay: Multiplex assay against HEK293T; conditions: human, number of replicates 2; in short: as §1
[3] = test system: U2OS; assay: Multiplex assay against U2OS; conditions: human, number of replicates 2; in short: as §1
[4] = 12 h, 1 µM, compound concentration 1 uM
[5] = 12 h, 10 µM, compound concentration 10 uM
[6] = 24 h, 1 µM, compound concentration 1 uM
[7] = 24 h, 10 µM, compound concentration 10 uM
[8] = 48 h, 1 µM, compound concentration 1 uM
[9] = 48 h, 10 µM, compound concentration 10 uM

## COc1ccc(CC[C@@H](OC(=O)[C@@H]2CCCCN2C(=O)[C@H](c2cc(OC)c(OC)c(OC)c2)C2CCCCC2)c2cccc(OCCN3CCOCC3)c2)cc1OC
[1]; [4]
  Population Apoptotic (%): 42% and 47%
  Population Fragmented Nuclei (%): 12% and 11%
  Population Healthy Nuclei (%): 65% and 64%
  Population Hoechst High Intensity Objects (%): 0%
  Population Membrane Permeable-Phenotype (%): 20%
  Population Mitochondria Different-Phenotype (%): 7% and 2%
  Population Mitotic Cells (%): 57% and 52%
  Population Normal (%): 100% and 99%
  Population Pyknosed Nuclei (%): 21% and 23%
  Population Tubulin-Different-Phenotype (%): 81% and 69%
  Total Cell Count: 227 and 146
[1]; [5]
  Population Apoptotic (%): 51% and 55%
  Population Fragmented Nuclei (%): 14% and 19%
  Population Healthy Nuclei (%): 60% and 59%
  Population Hoechst High Intensity Objects (%): 0%
  Population Membrane Permeable-Phenotype (%): 25% and 21%
  Population Mitochondria Different-Phenotype (%): 14% and 11%
  Population Mitotic Cells (%): 48% and 44%
  Population Normal (%): 99% and 100%
  Population Pyknosed Nuclei (%): 24% and 20%
  Population Tubulin-Different-Phenotype (%): 89% and 84%
  Total Cell Count: 188 and 273
[1]; [6]
  Population Apoptotic (%): 50% and 59%
  Population Fragmented Nuclei (%): 7% and 20%
  Population Healthy Nuclei (%): 67% and 51%
  Population Hoechst High Intensity Objects (%): 0%
  Population Membrane Permeable-Phenotype (%): 10% and 9%
  Population Mitochondria Different-Phenotype (%): 14%
  Population Mitotic Cells (%): 50% and 40%
  Population Normal (%): 99% and 100%
  Population Pyknosed Nuclei (%): 24% and 28%
  Population Tubulin-Different-Phenotype (%): 74% and 65%
  Total Cell Count: 207 and 148
[1]; [7]
  Population Apoptotic (%): 66% and 71%
  Population Fragmented Nuclei (%): 14% and 20%
  Population Healthy Nuclei (%): 59% and 56%
  Population Hoechst High Intensity Objects (%): 0%
  Population Membrane Permeable-Phenotype (%): 15% and 6%
  Population Mitochondria Different-Phenotype (%): 24% and 45%
  Population Mitotic Cells (%): 33% and 28%
  Population Normal (%): 99%
  Population Pyknosed Nuclei (%): 26% and 22%
  Population Tubulin-Different-Phenotype (%): 86% and 89%
  Total Cell Count: 193 and 253
[1]; [8]
  Population Apoptotic (%): 71% and 82%
  Population Fragmented Nuclei (%): 6% and 14%
  Population Healthy Nuclei (%): 77% and 66%
  Population Hoechst High Intensity Objects (%): 0%
  Population Membrane Permeable-Phenotype (%): 8% and 17%
  Population Mitochondria Different-Phenotype (%): 3% and 10%
  Population Mitotic Cells (%): 28% and 17%
  Population Normal (%): 100% and 99%
  Population Pyknosed Nuclei (%): 16% and 18%
  Population Tubulin-Different-Phenotype (%): 61% and 51%
  Total Cell Count: 199 and 150
[1]; [9]
  Population Apoptotic (%): 85% and 80%
  Population Fragmented Nuclei (%): 22% and 29%
  Population Healthy Nuclei (%): 59% and 55%
  Population Hoechst High Intensity Objects (%): 1% and 0%
  Population Membrane Permeable-Phenotype (%): 20% and 8%
  Population Mitochondria Different-Phenotype (%): 27% and 30%
  Population Mitotic Cells (%): 14% and 20%
  Population Normal (%): 98% and 99%
  Population Pyknosed Nuclei (%): 17% and 15%
  Population Tubulin-Different-Phenotype (%): 91%
  Total Cell Count: 195 and 265
[2]; [4]
  Population Apoptotic (%): 53% and 42%
  Population Fragmented Nuclei (%): 5% and 3%
  Population Healthy Nuclei (%): 82% and 83%
  Population Hoechst High Intensity Objects (%): 7% and 6%
  Population Membrane Permeable-Phenotype (%): 7% and 6%
  Population Mitochondria Different-Phenotype (%): 27% and 28%
  Population Mitotic Cells (%): 46% and 57%
  Population Normal (%): 92% and 93%
  Population Pyknosed Nuclei (%): 11% and 12%
  Population Tubulin-Different-Phenotype (%): 77% and 92%
  Total Cell Count: 574 and 636
[2]; [5]
  Population Apoptotic (%): 70% and 68%
  Population Fragmented Nuclei (%): 2%
  Population Healthy Nuclei (%): 85% and 83%
  Population Hoechst High Intensity Objects (%): 10% and 11%
  Population Membrane Permeable-Phenotype (%): 2%
  Population Mitochondria Different-Phenotype (%): 75% and 72%
  Population Mitotic Cells (%): 29% and 31%
  Population Normal (%): 89% and 88%
  Population Pyknosed Nuclei (%): 12% and 13%
  Population Tubulin-Different-Phenotype (%): 68% and 58%
  Total Cell Count: 560 and 485
[2]; [6]
  Population Apoptotic (%): 46% and 44%
  Population Fragmented Nuclei (%): 9% and 4%
  Population Healthy Nuclei (%): 81% and 86%
  Population Hoechst High Intensity Objects (%): 10% and 8%
  Population Membrane Permeable-Phenotype (%): 8% and 7%
  Population Mitochondria Different-Phenotype (%): 12% and 18%
  Population Mitotic Cells (%): 53% and 55%
  Population Normal (%): 89% and 91%
  Population Pyknosed Nuclei (%): 8%
  Population Tubulin-Different-Phenotype (%): 64% and 80%
  Total Cell Count: 873 and 879
[2]; [7]
  Population Apoptotic (%): 72% and 63%
  Population Fragmented Nuclei (%): 2%
  Population Healthy Nuclei (%): 82% and 81%
  Population Hoechst High Intensity Objects (%): 8% and 13%
  Population Membrane Permeable-Phenotype (%): 0%
  Population Mitochondria Different-Phenotype (%): 89% and 88%
  Population Mitotic Cells (%): 27% and 36%
  Population Normal (%): 91% and 86%
  Population Pyknosed Nuclei (%): 14% and 15%
  Population Tubulin-Different-Phenotype (%): 56% and 52%
  Total Cell Count: 512 and 487
[2]; [8]
  Population Apoptotic (%): 30% and 18%
  Population Fragmented Nuclei (%): 8% and 13%
  Population Healthy Nuclei (%): 87% and 83%
  Population Hoechst High Intensity Objects (%): 9% and 8%
  Population Membrane Permeable-Phenotype (%): 6%
  Population Mitochondria Different-Phenotype (%): 5% and 4%
  Population Mitotic Cells (%): 69% and 81%
  Population Normal (%): 90% and 91%
  Population Pyknosed Nuclei (%): 3% and 2%
  Population Tubulin-Different-Phenotype (%): 67% and 48%
  Total Cell Count: 1619 and 1643
[2]; [9]
  Population Apoptotic (%): 84% and 73%
  Population Fragmented Nuclei (%): 3% and 5%
  Population Healthy Nuclei (%): 84% and 83%
  Population Hoechst High Intensity Objects (%): 9% and 11%
  Population Membrane Permeable-Phenotype (%): 1%
  Population Mitochondria Different-Phenotype (%): 79% and 83%
  Population Mitotic Cells (%): 15% and 26%
  Population Normal (%): 90% and 88%
  Population Pyknosed Nuclei (%): 11%
  Population Tubulin-Different-Phenotype (%): 62% and 60%
  Total Cell Count: 551 and 526
[3]; [4]
  Population Apoptotic (%): 66% and 51%
  Population Fragmented Nuclei (%): 10% and 3%
  Population Healthy Nuclei (%): 64% and 82%
  Population Hoechst High Intensity Objects (%): 0%
  Population Membrane Permeable-Phenotype (%): 33% and 21%
  Population Mitochondria Different-Phenotype (%): 16% and 37%
  Population Mitotic Cells (%): 33% and 48%
  Population Normal (%): 100% and 99%
  Population Pyknosed Nuclei (%): 24% and 13%
  Population Tubulin-Different-Phenotype (%): 45% and 43%
[3]; [5]
  Population Apoptotic (%): 100% and 70%
  Population Healthy Nuclei (%): 56% and 81%
  Population Hoechst High Intensity Objects (%): 2% and 0%
  Population Membrane Permeable-Phenotype (%): 82% and 57%
  Population Mitochondria Different-Phenotype (%): 47% and 40%
  Population Normal (%): 97% and 99%
  Population Pyknosed Nuclei (%): 14%
  Population Tubulin-Different-Phenotype (%): 100% and 98%
[3]; [6]
  Population Apoptotic (%): 60% and 75%
  Population Fragmented Nuclei (%): 11% and 3%
  Population Healthy Nuclei (%): 65% and 77%
  Population Hoechst High Intensity Objects (%): 0%
  Population Membrane Permeable-Phenotype (%): 21% and 18%
  Population Mitotic Cells (%): 40% and 24%
  Population Normal (%): 100%
  Population Pyknosed Nuclei (%): 23% and 18%
  Population Tubulin-Different-Phenotype (%): 28% and 35%
[3]; [7]
  Population Apoptotic (%): 73% and 96%
  Population Fragmented Nuclei (%): 22% and 9%
  Population Healthy Nuclei (%): 43% and 67%
  Population Hoechst High Intensity Objects (%): 0%
  Population Membrane Permeable-Phenotype (%): 89% and 86%
  Population Mitochondria Different-Phenotype (%): 42% and 39%
  Population Normal (%): 100% and 99%
  Population Pyknosed Nuclei (%): 34% and 23%
  Population Tubulin-Different-Phenotype (%): 100% and 99%
[3]; [8]
  Population Apoptotic (%): 57% and 87%
  Population Fragmented Nuclei (%): 10% and 3%
  Population Healthy Nuclei (%): 55% and 75%
  Population Hoechst High Intensity Objects (%): 0%
  Population Membrane Permeable-Phenotype (%): 9% and 12%
  Population Mitochondria Different-Phenotype (%): 15% and 37%
  Population Normal (%): 100% and 99%
  Population Pyknosed Nuclei (%): 35% and 21%
  Population Tubulin-Different-Phenotype (%): 24% and 37%
[3]; [9]
  Population Apoptotic (%): 96% and 91%
  Population Fragmented Nuclei (%): 22% and 10%
  Population Healthy Nuclei (%): 25% and 51%
  Population Hoechst High Intensity Objects (%): 4% and 1%
  Population Membrane Permeable-Phenotype (%): 91%
  Population Mitochondria Different-Phenotype (%): 33% and 42%
  Population Mitotic Cells (%): 4% and 8%
  Population Normal (%): 96% and 98%
  Population Pyknosed Nuclei (%): 52% and 37%
  Population Tubulin-Different-Phenotype (%): 100%
